Here are results for 18 compounds from ChEMBL document CHEMBL1141268, “Glycogen synthase kinase-3 (GSK-3) inhibitory activity and structure-activity relationship (SAR) studies of the manzamine alkaloids. Potential for Alzheimer's disease” (J Nat Prod, 2007).

The source made the active and inactive calls. The calls are words filed in the database; no cut-off is given here.

Assay [1] deals with T1, Glycogen synthase kinase-3 beta (Homo sapiens, UniProt P49841). Nature of the assay: Inhibition of human recombinant GSKbeta at 25 uM. The essentials:
(§1)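 Recombinant human GSK-3β in 11 mM MOPS pH 7.4, 0.2 mM EDTA, 1.25 mM EGTA, 26.25 mM MgCl2, 0.25 mM orthovanadate. Substrate was 62.5 µM GS-2 peptide, with γ-[33P]ATP plus unlabeled ATP at 12.5 µM final. Reaction ran 30 min at 30 °C. Aliquots were spotted on P81 phosphocellulose, washed and scintillation-counted. IC50 came from nonlinear regression of inhibition curves.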
Target sequence in this assay (P49841 whole entry, looked up): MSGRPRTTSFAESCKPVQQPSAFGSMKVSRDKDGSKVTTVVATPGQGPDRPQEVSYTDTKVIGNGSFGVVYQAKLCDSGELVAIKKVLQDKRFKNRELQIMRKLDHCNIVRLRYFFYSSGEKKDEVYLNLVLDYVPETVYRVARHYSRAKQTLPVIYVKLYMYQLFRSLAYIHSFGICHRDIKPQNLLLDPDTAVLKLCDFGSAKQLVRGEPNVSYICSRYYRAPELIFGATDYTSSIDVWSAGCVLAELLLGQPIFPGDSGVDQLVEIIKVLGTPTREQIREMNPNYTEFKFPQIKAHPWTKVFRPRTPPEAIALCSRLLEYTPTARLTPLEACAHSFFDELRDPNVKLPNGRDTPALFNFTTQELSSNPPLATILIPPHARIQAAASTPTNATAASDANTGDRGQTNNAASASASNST

For assay [2], the target named is T1, Glycogen synthase kinase-3 beta. As to the kind of experiment: Inhibition of human recombinant GSKbeta. The essentials: as §1
Target sequence in this assay (P49841 whole entry): as the sequence (P49841 whole entry, looked up) above
Assay [3] can be described thus: Inhibition of recombinant PKA. The essentials: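 Recombinant PKA catalytic subunit in ADBI buffer with Kemptide substrate and 35 µM unlabeled ATP. Incubated 20 min; otherwise as the other kinase assays (γ-[33P]ATP, P81 filter binding, scintillation counting).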
The nature of assay [4]: Inhibition of recombinant MAPK. The gist of the method:
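ERK1 (recombinant MAP kinase) in ADBI buffer (20 mM MOPS pH 7.2, 25 mM β-glycerol phosphate, 5 mM EGTA, 1 mM sodium orthovanadate) with 10 µg myelin basic protein as substrate. ATP at 20 µM final. Incubated 15 min; otherwise as the GSK-3β radiometric P81 filter assay.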

In assay [5] the target is Cyclin-dependent kinase 5/CDK5 activator 1 (Homo sapiens, UniProt Q00535). As to the kind of experiment: Inhibition of human recombinant CDK5/p35. The format is protein-complex assay. The gist of the method:
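Human recombinant cdk5-p35 with histone H1 substrate, run as the GSK-3β protocol: 11 mM MOPS pH 7.4, 0.2 mM EDTA, 1.25 mM EGTA, 26.25 mM MgCl2, 0.25 mM sodium orthovanadate, γ-[33P]ATP plus unlabeled ATP (12.5 µM final). Incubated 30 min at 30 °C, spotted on P81 phosphocellulose, washed, scintillation counted. IC50 by nonlinear regression of inhibition curves.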

Assay [6] addresses Cyclin-dependent kinase 1 (Homo sapiens) (UniProt P06493). As to the kind of experiment: Inhibition of recombinant CDK1. The essentials:
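Recombinant CDK-1 in ADBI buffer (20 mM MOPS pH 7.2, 25 mM β-glycerol phosphate, 5 mM EGTA, 1 mM sodium orthovanadate). Histone H1 substrate at […] and ATP at 22 µM final. Reaction run 15 min at 30 °C.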

Assay [7] addresses Glycogen synthase kinase-3 alpha (Homo sapiens) (UniProt P49840). Nature of the assay: Inhibition of recombinant GSKalpha. The gist of the method:
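Recombinant GSK-3α, run as the GSK-3β radiometric protocol: MOPS pH 7.4 buffer with EDTA, EGTA, MgCl2 and orthovanadate, plus γ-[33P]ATP. GS-2 peptide at 20 µM final and ATP at 26 µM. Incubated 12 min, then P81 filter binding and scintillation counting. IC50 by nonlinear regression.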

Glycogen synthase kinase-3 alpha (Homo sapiens), sequence (P49840 2-483 limits assumed): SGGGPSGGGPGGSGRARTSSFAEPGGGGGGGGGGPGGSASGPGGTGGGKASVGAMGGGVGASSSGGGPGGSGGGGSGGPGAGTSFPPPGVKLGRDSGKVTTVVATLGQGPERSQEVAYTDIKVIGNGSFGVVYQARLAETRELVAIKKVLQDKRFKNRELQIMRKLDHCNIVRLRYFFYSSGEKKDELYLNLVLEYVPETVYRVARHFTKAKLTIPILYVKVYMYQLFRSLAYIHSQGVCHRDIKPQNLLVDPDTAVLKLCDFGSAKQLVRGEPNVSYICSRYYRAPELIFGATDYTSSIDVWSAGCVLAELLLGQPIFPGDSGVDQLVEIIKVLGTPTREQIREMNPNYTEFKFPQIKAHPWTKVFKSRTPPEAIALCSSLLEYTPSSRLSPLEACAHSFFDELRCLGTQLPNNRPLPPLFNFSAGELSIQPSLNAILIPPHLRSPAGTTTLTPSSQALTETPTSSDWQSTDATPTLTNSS
Cyclin-dependent kinase 1 (Homo sapiens), sequence (P06493 whole entry, looked up): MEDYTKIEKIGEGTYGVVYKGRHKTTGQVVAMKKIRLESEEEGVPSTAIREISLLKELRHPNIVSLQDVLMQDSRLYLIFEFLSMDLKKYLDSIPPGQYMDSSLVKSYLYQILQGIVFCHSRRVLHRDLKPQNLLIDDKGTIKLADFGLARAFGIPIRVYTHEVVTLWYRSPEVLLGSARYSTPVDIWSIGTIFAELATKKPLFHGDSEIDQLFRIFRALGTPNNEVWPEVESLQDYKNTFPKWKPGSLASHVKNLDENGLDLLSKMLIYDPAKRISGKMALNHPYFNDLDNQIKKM
Cyclin-dependent kinase 5/CDK5 activator 1, sequence (Q00535 whole entry): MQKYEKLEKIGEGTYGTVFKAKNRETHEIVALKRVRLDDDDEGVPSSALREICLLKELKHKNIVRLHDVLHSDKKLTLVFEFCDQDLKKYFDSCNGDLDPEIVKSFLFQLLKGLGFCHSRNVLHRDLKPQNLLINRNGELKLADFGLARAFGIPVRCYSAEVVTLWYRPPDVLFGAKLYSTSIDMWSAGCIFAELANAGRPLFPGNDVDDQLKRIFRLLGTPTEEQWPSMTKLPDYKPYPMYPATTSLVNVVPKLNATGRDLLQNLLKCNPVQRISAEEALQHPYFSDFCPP
Cyclin-dependent kinase 5/CDK5 activator 1, sequence (Q15078 whole entry, further chain): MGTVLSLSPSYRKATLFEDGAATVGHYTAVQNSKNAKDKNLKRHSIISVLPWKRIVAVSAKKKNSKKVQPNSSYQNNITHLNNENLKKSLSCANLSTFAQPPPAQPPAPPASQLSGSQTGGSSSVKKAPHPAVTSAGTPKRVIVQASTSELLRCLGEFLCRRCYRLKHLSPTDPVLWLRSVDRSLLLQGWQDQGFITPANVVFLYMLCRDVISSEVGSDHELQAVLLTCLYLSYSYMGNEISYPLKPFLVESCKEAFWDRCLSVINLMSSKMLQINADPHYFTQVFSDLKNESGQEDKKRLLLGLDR

As usually defined, the inhibition is the share of the control response that was lost under treatment. For orientation: IC50 means the concentration at which inhibition is half-maximal. On to `O=C1CCCN2[C@@H](CC1)C[C@]13CN4CCCC/C=C\CC[C@](O)(C=C(c5nccc6c5[nH]c5c(OS(=O)(=O)c7ccc(Cl)cc7)cccc56)C1CC4)[C@H]23` (stereo not given in full), for which the inhibition in assay [1] turned out to be 76.7%. For the same compound, the IC50 in assay [2] is 7.2 µM.

Consider `Oc1cccc2c1[nH]c1c(C3=C[C@@]4(O)CCCCCCCCN5CCC3[C@]3(C[C@@H]6CCCCCCN6[C@H]34)C5)nccc12` (stereo not given in full), for which, in assay [1], the inhibition was 29%.

Regarding `CC(C)COc1cccc2c3ccnc(C4=C[C@@]5(O)CC/C=C\CCCCN6CCC4[C@]4(C[C@@H]7/C=C\CCCCN7[C@H]45)C6)c3n(CC(C)C)c12` (stereo not given in full), the inhibition in assay [1] worked out at 24.2%.

`O=C1CCCN2[C@@H](CC1)C[C@]13CN4CCCC/C=C\CC[C@](O)(C=C(c5nccc6c5[nH]c5ccccc56)C1CC4)[C@H]23` (stereo not given in full) [MANZAMINE E]: the IC50 in assay [2] turned out to be 25 µM.

Turning to `C1=C(c2nccc3c2[nH]c2ccccc23)C2CCN3CCCC/C=C\C/C=C/1[C@@H]1N4CCCC/C=C\[C@H]4C[C@]21C3` (stereo not given in full) [12,13-DEHYDROMANZAMINE A], the inhibition in assay [1] is 71.2%. The IC50 in assay [2] came out at 5.4 µM.

Consider `O[C@]12C=C(c3nccc4c3[nH]c3ccccc34)C3CCN(CCCC/C=C\CC1)C[C@@]31C[C@]34CC[C@H](CCCN3[C@H]12)O4` (stereo not given in full), for which, in assay [1], the inhibition was determined as 88.4%.

For `CC(=O)Oc1cccc2c1[nH]c1c(C3=C/C4=C/C/C=C\CCCCN5CCC3[C@]3(C[C@@H]6/C=C\CCCCN6[C@@H]43)C5)nccc12` (stereo not given in full) [12,13-DEHYDRO-8-O-ACETYLMANZAMINE A], in assay [1], the inhibition was found to be 79.1%. Besides, the 50% inhibitory concentration (IC50) in assay [2] turned out to be 4.8 µM.

With `Cc1ccc(S(=O)(=O)Oc2cccc3c2[nH]c2c(C4=C[C@@]5(O)CC/C=C\CCCCN6CCC4[C@]4(C[C@H]7/C=C\CCCCN7[C@H]45)C6)nccc23)cc1` (stereo not given in full), the inhibition in assay [1] was 80.4%.

Regarding `CCOc1cccc2c3ccnc(C4=C[C@@]5(O)CC/C=C\CCCCN6CCC4[C@]4(C[C@@H]7/C=C\CCCCN7[C@H]45)C6)c3n(CC)c12` (stereo not given in full) [9-N-ETHYL-8-ETHOXY-MANZAMINE A], in assay [1], the inhibition was found to be 78%. For the same compound, the IC50 in assay [2] was determined as 10.4 µM.

For the compound `O[C@]12C=C(c3nccc4c3[nH]c3ccccc34)[C@@H]3CCN(CCCC/C=C\CC1)C[C@@]31C[C@@H]3/C=C\CCCCN3[C@H]12` [MANZAMINE A], the outcome in assay [3], in assay [4], in assay [6] and in assay [7] was inactive. Also, the IC50 in assay [5] turned out to be 1.5 µM; in assay [2] it was 10.2 µM.

Take `Oc1ccc2[nH]c3c(C4=C[C@@]5(O)CC/C=C\CCCCN6CCC4[C@]4(C[C@@H]7/C=C\CCCCN7[C@H]45)C6)nccc3c2c1` (stereo not given in full): the inhibition in assay [1] worked out at 74.3%. In assay [2], the IC50 turned out to be 16.6 µM.

In the case of `CCCCCCCCCCCCn1c2ccccc2c2ccnc(C3=C[C@@]4(O)CC/C=C\CCCCN5CC[C@@H]3[C@]3(C[C@@H]6/C=C\CCCCN6[C@H]34)C5)c21`, the inhibition in assay [1] amounted to 0%.

As to `COc1cccc2c3ccnc(C4=C[C@@]5(O)CC/C=C\CCCCN6CCC4[C@]4(C[C@@H]7/C=C\CCCCN7[C@H]45)C6)c3n(C)c12` (stereo not given in full), the inhibition in assay [1] turned out to be 72.4%.

Take `Oc1cccc2c1[nH]c1c(C3=C[C@@]4(O)CC/C=C\CCCCN5CC[C@@H]3[C@]3(CC6/C=C\CCCCN6[C@H]34)C5)nccc12` (stereo not given in full): the IC50 in assay [2] came out at 4.8 µM.

Consider `O=C1CCCN2[C@@H](CC1)C[C@]13CN4CCCC/C=C\CC[C@](O)(C=C(c5nccc6c5[nH]c5c(OS(=O)(=O)c7ccc(Br)cc7)cccc56)C1CC4)[C@H]23` (stereo not given in full), for which the inhibition in assay [1] was 63%. Also, in assay [2], the 50% inhibitory concentration (IC50) stood at 23 µM.

As to `O[C@]12C=C(c3nccc4c3[nH]c3ccccc34)[C@@H]3CCN(CCCCCCCC1)C[C@@]31C[C@@H]3CCCCCCN3[C@H]12`, the inhibition in assay [1] amounted to 0%.

`CC(=O)Nc1nc(C)c(S(=O)(=O)Oc2cccc3c2[nH]c2c(C4=C[C@@]5(O)CC/C=C\CCCCN6CCC4[C@]4(C[C@@H]7CCC(=O)CCCN7[C@H]45)C6)nccc23)s1` (stereo not given in full): in assay [1], the inhibition came to 78.8%. Moreover, in assay [2], the IC50 is 8.5 µM.

As for `COC(=O)CCCCn1c2ccccc2c2ccnc(C3=C[C@@]4(O)CC/C=C\CCCCN5CCC3[C@]3(C[C@@H]6/C=C\CCCCN6[C@H]34)C5)c21` (stereo not given in full), the inhibition in assay [1] worked out at 3%.
